Measured values reported in paper PMC8068092 (Molecular pharmaceutics, 2020).

Columns and labels:
[1] = test system: MDA-MB-468 cells (mtp53 R273H) compared to MCF7 cells (wtp53); experiment: Cy5p53Tet cellular uptake by live cell imaging; format: cell-based, human; conditions: 500 nM, 2 h incubation, 37 °C; confocal microscopy, Nikon Element analysis, at least 200 cells per sample
[2] = test system: MDA-MB-468 cells (mtp53) compared to MCF7 cells (wtp53); experiment: Cy5p53Tet cellular uptake by flow cytometry; format: cell-based, human; conditions: 2 h, 37 °C
Procedure, shortened: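 MCF7 and MDA-MB-468 cells in DMEM with 10% FBS, seeded at 5 × 10^5 per well and held at 37 °C overnight. Medium swapped for vehicle, 100 or 500 nM Cy5-peptide for 2 h at 37 °C. Cells washed, trypsinized, pelleted and resuspended in PBS. 2 × 10^4 events per sample; geometric MFI taken.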

[3] = test system: MCF-10A nonmalignant human mammary epithelial cells (wtp53); experiment: Peptide cytotoxicity assay; format: cell-based; conditions: 500 nM Cy5p53Tet, 24 h, three independent experiments
MCF7 cells (wtp53) = experiment: Peptide cytotoxicity assay; format: cell-based, human; conditions: 500 nM Cy5p53Tet, 24 h, three independent experiments
Procedure, shortened: (§1)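 Cells (1.25 × 10^5, 12-well) seeded the day before at 37 °C, then given 500 nM Cy5-peptide for 24 h. MTT (5 mg/mL solution) added for 1 h at 37 °C. Product dissolved in 0.04 N HCl/isopropanol, 5 min in the dark at room temperature. Absorbance read at 550 nm minus 620 nm background. Three independent experiments; mean ± SEM, t-test.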

[4] = test system: MDA-MB-468 cells (mtp53 R273H); experiment: Peptide cytotoxicity assay; format: cell-based, human; conditions: 500 nM Cy5p53Tet, 24 h, three independent experiments
Procedure, shortened: as §1

[5] = test system: HCC70 cells (mtp53 R248Q); experiment: Peptide cytotoxicity assay; format: cell-based, human; conditions: 500 nM Cy5p53Tet, 24 h, three independent experiments
Procedure, shortened: as §1

[6] = test system: MDA-MB-468 (mtp53 R273H) and MCF7 (wtp53) xenografts; experiment: NIRF imaging in mice bearing bilateral MCF7/MDA-MB-468 xenografts; format: in vivo, mouse
[7] = test system: MDA-MB-468 shp53 cells (mtp53 R273H knockdown); experiment: Cy5p53Tet uptake with and without shRNA depletion of mtp53; format: cell-based, human; conditions: 500 nM; for Reduction of Cy5p53Tet signal (relative ROI intensity) on depletion of mtp53: knockdown vs control
Procedure, shortened: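 MDA-MB-468 shp53 knockdown induced with 8 μg/mL doxycycline for 7 days; p53 depletion checked by Western blot. Cells seeded at 2 × 10^5 per well 1 day before, then given 500 nM Cy5-peptide at 37 °C for 30 min, 2 h, 4 h or 24 h. Peptide removed, cells PBS-washed, Hoechst-stained (1 μg/mL, 5 min), confocal Z-stacks at 60×. Three independent experiments; mean + SEM, two-tailed t-test.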

[8] = after intravenous administration, IVIS Spectrum

## H-CysCy5-RKKRRQRRGEYFTLQIRGRER-FEMFRELNEALELK-OH [Cy5p53Tet]
[1]
  Uptake of Cy5p53Tet in MDA-MB-468 cells compared to MCF7 cells: twofold higher uptake
[2]; 100 nM Cy5p53Tet
  Geometric MFI, fold more uptake in MDA-MB-468 than in MCF7 cells: 1.58 fold
[2]; 500 nM Cy5p53Tet
  Geometric MFI, fold more uptake in MDA-MB-468 than in MCF7 cells: 1.65 fold
[3]
  Reduction of mitochondrial activity (MTT): No significant reduction of mitochondrial activity
MCF7 cells (wtp53)
  Reduction of mitochondrial activity (MTT): 9.8%
[4]
  Reduction of mitochondrial activity (MTT): 10.6%
[5]
  Reduction of mitochondrial activity (MTT): 13.6%
[6]; [8]
  In vivo NIRF signal in MCF7 tumors: no signal was present
  In vivo NIRF signal in MDA-MB-468 tumors: clearly observed
[6]; liver, large intestines, small intestines, three mice
  Signal in healthy tissues (whole-body and resected tissue images): significantly high levels of the signal in several healthy tissues
[7]; 30 min incubation
  Reduction of Cy5p53Tet signal (relative ROI intensity) on depletion of mtp53: 61%
[7]; 2 h incubation
  Reduction of Cy5p53Tet signal (relative ROI intensity) on depletion of mtp53: 63%
[7]; 4 h incubation
  Reduction of Cy5p53Tet signal (relative ROI intensity) on depletion of mtp53: 67%
[7]; 24 h incubation
  Difference of Cy5p53Tet signal between knockdown and control cells: no statistically significant difference
